Screens deposited in PubChem by Sanford-Burnham Center for Chemical Genomics.
SENP1 FRET inh: inhibitors of human SENP1 SUMO protease catalytic domain; Q9P0U3; recombinant SENP1 catalytic domain, CyPet-SUMO1-YPet FRET cleavage; inhibition, % at 10 µM; 0.21% of 360,000 active; AID 624204;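 active = inhibition at least 30% at 10 µM, raw YFP signal under a set limit, fluorescence ratio 0.5 to 1.5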
Target sequence (Q9P0U3 419-644 limits assumed): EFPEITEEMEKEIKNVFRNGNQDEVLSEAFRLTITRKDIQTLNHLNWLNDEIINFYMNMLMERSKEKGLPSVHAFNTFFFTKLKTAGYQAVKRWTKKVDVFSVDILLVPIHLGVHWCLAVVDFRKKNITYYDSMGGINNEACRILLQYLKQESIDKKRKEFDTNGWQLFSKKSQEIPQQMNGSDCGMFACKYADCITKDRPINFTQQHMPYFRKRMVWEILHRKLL
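Test system: recombinant human SENP1 catalytic domain, His6-tagged / Medium: pH 8 Tris buffer with EDTA, NaCl, BME, BSA, NP40, catalase / Also added: SUMO1 FRET substrate flanked by Cypet and Ypet, 25 nM / Times: 50 min reaction at room temperature / Signal: FRET, CFP and YFP emission / Control set: no-enzyme low control and enzyme-plus-DMSO high control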
NR3A LBD binder: NR3A (human) ligand-binding domain modulation; NR3A LBD differential scanning fluorimetry, Tm shift; 0% = protein alone, 100% = glycine-bound protein; Tm shift relative to glycine control, % at 25 µM; 2.5% of 340,000 active; AID 1259313;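 active = melting temperature shift of at least 10% of the positive control shift, at one fixed dose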
EBI2 block: EBI2 (human) antagonism; 0.81% of 360,000 active; P32249; inhibition, % at 5 µM; EBI2 beta-arrestin recruitment, luminescence, 7a,25-OHC stimulated; in the data active = inhibition above about 38%;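 also: enzyme fragment complementation signal reports receptor beta-arrestin coupling in cells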
Target sequence (P32249 whole entry, looked up, the tested form may be a part): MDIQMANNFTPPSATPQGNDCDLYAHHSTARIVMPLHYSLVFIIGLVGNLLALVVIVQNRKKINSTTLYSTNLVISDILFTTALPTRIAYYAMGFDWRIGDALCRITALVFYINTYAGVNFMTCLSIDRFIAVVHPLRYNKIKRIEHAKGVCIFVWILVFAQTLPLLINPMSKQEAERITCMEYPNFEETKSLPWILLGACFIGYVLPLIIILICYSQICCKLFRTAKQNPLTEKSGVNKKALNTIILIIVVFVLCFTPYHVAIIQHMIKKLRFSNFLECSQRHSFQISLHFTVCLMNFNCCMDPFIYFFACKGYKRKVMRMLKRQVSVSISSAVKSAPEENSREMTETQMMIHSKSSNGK
MPTP inh: permeability transition pore inhibition | isolated mouse mitochondria, Ca2+ swelling absorbance, 30 min | inhibition, % at 10 µM | 1.4% of 360,000 active | AID 602449;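 active = inhibition of 50% or more, scaled per plate between neutral and stimulator controls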
MPTP counter: membrane potential counter-screen of mitochondrial pore inhibitors | shares compounds with MPTP inh | isolated mitochondria, Rhodamine 123 fluorescence | inhibition, % at 10 µM | 78% of 5,000 active | AID 624504; in the data active = inhibition above about 22%
MPTP swell DR: dose response confirmation of mitochondrial permeability transition pore inhibitors | shares compounds with MPTP inh | isolated mitochondria swelling, absorbance | IC50, µM | 58% of 780 active | AID 651561; in the data active = IC50 below about 20 µM
MPTP counter DR: active in counter-screen for permeability transition pore inhibitors | shares compounds with MPTP inh | isolated mitochondria counterscreen, fluorescence read-out | IC50, µM | 49% of 780 active | AID 651564; in the data active = IC50 below about 80 µM
Hits are given with their value; – = inactive; · = not tested or not shown. Only some compounds are listed: those with a hit (about 4.4% of all), similar ones and a draw of the others.

SMILES	SENP1 FRET inh	NR3A LBD binder	EBI2 block	MPTP inh	MPTP counter	others
CN(C(=O)COC(=O)COc1ccc(Cl)cc1)C1CCCCC1	–	–	–	–	·
C=CCN1C(=O)C2C3C=CC(C2C1=O)C1C2C(=O)N(CC=C)C(=O)C2C31 (stereo not drawn)	–	–	–	–	·
Cc1ccc(S(=O)(=O)Nc2ccc(N=Nc3ccc(O)cc3)cc2)cc1	–	14.0	–	55.7	42.7
O=C(C=Cc1ccccc1O)c1ccccc1O	–	–	–	72.4	89.5
O=C(Nc1nc(-c2ccccn2)cs1)c1ccc(Br)s1	–	26.1	–	53.9	–
Cc1ccccc1OCC(=O)OC(C)C(=O)NC1CCCC1 (stereo not drawn)	–	–	–	–	·
CCn1c(=O)c(=O)n(CC)c2cc(S(=O)(=O)Nc3ccc(C)cc3)ccc21	–	–	–	–	·
CC(C)Cn1c(N)c(C(=O)CSc2ccc3c(c2)OCCO3)c(=O)n(C)c1=O	–	–	–	99	86
CC(=O)Nc1ccc(-c2ccnc3c2CC(C)(C(=O)Nc2cccc(C(C)=O)c2)O3)cc1 (stereo not drawn)	–	·	–	–	·
O=C(NCCc1ccccc1)c1ccc(NC(=O)C2CCC2)cc1	–	–	–	–	·
Cc1cccc(C(=O)Oc2ccc(/C=N/O)cc2)c1	–	–	–	–	·
Cc1cc(C)n(CCNC(=O)C2CCC(=O)N(CCc3cccc(F)c3)C2)n1 (stereo not drawn)	–	–	–	–	·
CCCCCCCCCCS(=O)(=O)N/N=C/c1ccc(O)cc1	–	–	–	79.2	56.2
CCOC(=O)c1oc2ccc(Br)cc2c1NC(=O)CN1CCN(C)CC1	–	–	–	69.4	–
Cc1ccc(NC(=O)c2ccccc2NS(=O)(=O)c2ccc(Cl)s2)cc1	–	26	–	68	76
CN(NC(=O)C(=O)NCc1ccco1)C(=O)Nc1ccc(Cl)cc1	–	·	–	85.0	109.0
O=C(O)COc1ccc(NC(=O)c2ccc(NC(=O)c3ccco3)cc2)cc1	–	–	–	–	·
O=S(=O)(Nc1cccc(-n2cnnn2)c1)c1ccc(F)cc1	–	·	–	–	·
CN(C)c1cccc(C(=O)NNC(=O)CN2C(=O)C3CC=CCC3C2=O)c1 (stereo not drawn)	–	–	–	–	·
NC(=O)COc1ccc(C(=O)/C=C2/C(=O)Nc3ccccc32)cc1	–	–	–	–	·
CCOC(=O)c1[nH]c(C)c(C(=O)OCC)c1C	–	–	–	–	·
CN1CCCN(C(=O)/C=C/c2ccc(Cl)cc2Cl)CC1	–	–	–	–	·
C=CCNc1nc(-c2c(C)nc3sccn23)cs1	–	–	–	–	·
O=C(Nc1nc(-c2ccc(Cl)s2)cs1)c1ccncc1	–	–	–	62	63
Fc1ccccc1NC(=S)Nc1ccc(Br)cc1	–	25.2	–	97.0	94.8
SMILES	SENP1 FRET inh	NR3A LBD binder	EBI2 block	MPTP inh	MPTP counter	others
Cc1ccc(CNC(=O)Cn2nnc(C(=O)Nc3cccc(C)c3C)c2N)cc1	–	–	–	–	·
N#Cc1nc(-c2cccc(Cl)c2)oc1N1CCC(C(N)=O)CC1	–	–	–	–	·
O=C(Nc1ccc(Cl)c([N+](=O)[O-])c1)C(Sc1ccccc1)c1ccccc1 (stereo not drawn)	–	28	–	105	80
CCCCCCn1c(=O)c(Cc2ccccc2)c(O)c2ccccc21	–	–	–	58.3	59.4
CCN1CCN(c2nc(N)c([N+](=O)[O-])c(Nc3ccc(C)c(C)c3)n2)CC1	–	–	–	81	–	MPTP swell DR=–;MPTP counter DR=77
CCc1ccccc1N(C)S(=O)(=O)c1ccc2[nH]cc(C(=O)N3CCc4ccccc43)c(=O)c2c1	–	–	–	63.7	62.9
Fc1cc(Br)ccc1NC(=S)Nc1ccccc1	–	–	–	91.7	92.6
O=C(Nc1nnc(C(F)(F)F)s1)c1c(F)cccc1F	–	–	–	–	·
COc1cccc(OC)c1OCCCNC1CCCC1	–	–	–	–	·
COC(=O)N/N=C/c1c(C)c(C(=O)c2ccc(F)cc2)n2ccccc12	–	–	–	–	·
O=C(NC(=S)Nc1nc(-c2ccccc2)cs1)c1cncc(Br)c1	–	31	–	74	75
CC1(C)CC(=O)C2=C(C1)OC1=C(C(=O)CC(C)(C)C1)C2c1cc([N+](=O)[O-])cc([N+](=O)[O-])c1O	–	–	–	–	·
Cc1ccc(NC(=O)CSc2ccccc2NC(=O)c2ccccc2)cc1Cl	–	–	–	92	65
CCOc1ccc(CN2CCN(CCCc3ccccc3)CC2CCO)cc1 (stereo not drawn)	–	–	–	–	·
Cc1ccc(Cn2c(N)nc3ccccc32)cc1	–	–	–	55.2	21.2
Cc1nc2sccn2c1-c1csc(NCc2ccccc2)n1	–	–	–	58.4	67.4
Nc1cc(=O)nc(SCC(=O)N(C2CCCCC2)C2CCCCC2)n1-c1ccccc1	–	–	–	64.1	–	MPTP swell DR=–;MPTP counter DR=–
Clc1ccc(CONc2ncnc3nonc23)c(Cl)c1	–	–	–	56.0	95.8
O=[N+]([O-])c1ccc2nc(-c3ccccc3[N+](=O)[O-])[nH]c2c1	–	–	–	–	·
CN1CCN(CCCN2c3ccccc3Sc3ccc(Cl)cc32)CC1	–	–	–	91.9	–
Cc1cc(F)ccc1S(=O)(=O)Nc1ccccc1C(=O)Nc1ccccc1-c1nc2ccccc2[nH]1	–	18.3	–	72.2	68.5
O=C(N/N=C/c1cn(-c2ccccc2)nc1-c1cccs1)c1ccc(Cl)cc1	–	26.5	–	69.7	65.0
CC(=O)c1c(C)[nH]c(C(=O)OCC(=O)NCc2ccc(Cl)cc2)c1C	–	–	–	–	·
COc1ccc(-c2cc(C(=O)N3CCN(Cc4ccccc4)CC3)no2)cc1OC	–	–	–	–	·
COc1ccc(NC(=O)CCNS(=O)(=O)c2cc(Br)cnc2N)cc1OC	–	–	–	–	·
O=C(NC(Cc1ccccc1)c1nc2ccccc2[nH]1)c1ccc(Cl)c([N+](=O)[O-])c1 (stereo not drawn)	–	–	–	92.6	91.3
Cc1cccc(C)c1NC(=O)C[N+](C)(C)CC(O)COc1cccc2ccccc12 (stereo not drawn)	–	–	–	81	–	MPTP swell DR=3.3;MPTP counter DR=51
O=C1CCC(C(=O)Nc2cccc(C(F)(F)F)c2)N1 (stereo not drawn)	–	–	–	–	·
